These results are taken from ChEMBL document CHEMBL6127074, “Isolation and Characterization of the Cyanobacterial Macrolide Glycoside Moorenaside, an Anti-Inflammatory Analogue of Aurisides Targeting the Keap1/Nrf2 Pathway” (J Nat Prod, 2024).

Calls of active or inactive are those of the source. No cut-off for these calls is given here.

One data set relates to HCT-116. Briefly: Antiproliferative activity against human HCT-116 cells assessed as cell viability at 32 uM incubated for 48 hrs by MTT assay. To be noted: HCT-116, 48 h. Background: Tetrazolium dyes change colour on reduction, which living cells bring about.
Data set [1] relates to RAW264.7. In words: Anti-inflammatory activity in LPS induced mouse RAW264.7 cells assessed as fold increase in Nqo1 transcript level at 32 uM preincubated for 1 hr followed by LPS stimulation and measured after 12 hrs by TaqMan analysis. Format: functional. The note with it: time 13 hrs. An outline of the steps: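 RAW264.7 cells seeded 175,000/well, given fresh medium, pretreated 1 h with half-log dilutions from 32 μM (0.5% DMSO vehicle), then stimulated with LPS 1 μg/mL for 12 h. Unstimulated wells were run alongside. RNA was extracted and reverse transcribed with oligo(dT), then measured by TaqMan qPCR for Nqo1 and iNos with actin as the endogenous control. Mean ± SD, n = 3, two-tailed unpaired t-test against DMSO + LPS.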
On the technique in general: Real-time PCR tracks product formation cycle by cycle.

Data set [2] relates to HEK293. In words: Activation of Nrf2-ARE pathway in HEK293 cells transfected with firefly luciferase reporter assessed as fold increase in Nrf2 activity at 10 uM incubated for 24 hrs by ARE luciferase reporter gene based microplate reader assay. The data set is classed as cell-based. The note with it: Homo sapiens, filed as activator. The method, boiled down:
(§1)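 HEK293 cells stably carrying an ARE-driven firefly luciferase reporter, grown in DMEM with 10% FBS at 37 °C and 5% CO2, seeded 10,000/well and left overnight. Half-log serial dilutions from 32 μM were added, with tBHQ (10 μM) as positive control and 0.5% DMSO as vehicle. Luminescence was read with BriteLite reagent after 24 h and expressed as fold activity; n = 3.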
In general terms: In a reporter assay the amount or activity of a reporter protein is the signal.

Data set [3] concerns RAW264.7. Briefly: Anti-inflammatory activity in LPS induced mouse RAW264.7 cells assessed as reduction in NO production at 32 uM preincubated for 1 hr followed by LPS stimulation and measured after 24 hrs by Griess reagent based plate reader assay. The note with it: time 25.0 hrs. Format: functional, cell-based. The method, boiled down: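 RAW264.7 cells seeded 20,000/well, pretreated 1 h with half-log dilutions from 32 μM (0.5% DMSO vehicle), then stimulated with LPS 1 μg/mL. Unstimulated controls were included. After 24 h the supernatant was mixed with Griess reagent and absorbance read at 540 nm. NO was calculated from a nitrite standard curve. Mean ± SD, n = 3, t-test against DMSO + LPS.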

In data set [4] the test system is HEK293. Briefly: Cytotoxicity against HEK293 ARE-luc cells at 1 to 32 uM incubated for 24 hrs by MTT assay. The note with it: human, hek293, 24 h, dose 1-32 µM. The data set is classed as toxicity, cell-based. The method, boiled down: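 HEK293 ARE-luc cells seeded 10,000/well and left overnight, then treated with half-log dilutions from 32 μM, tBHQ 10 μM, or 0.5% DMSO for 24 h. Viability was read by MTT; mean ± SD, n = 3.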

In data set [5] the test system is RAW264.7. Briefly: Cytotoxicity against mouse RAW264.7 cells at 32 uM incubated for 24 hrs by MTT assay. The note with it: raw264.7, 24 h. Format: toxicity, cell-based. The method, boiled down: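 RAW264.7 cells seeded 20,000/well and treated for 24 h with half-log dilutions from 32 μM together with LPS 1 μg/mL (0.5% DMSO vehicle). Viability was read by MTT in parallel with the NO assay; mean ± SD, n = 3.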

Data set [6] deals with HEK293. Briefly: Activation of Nrf2-ARE pathway in HEK293 cells transfected with firefly luciferase reporter assessed as fold increase in Nrf2 activity at 32 uM incubated for 24 hrs by ARE luciferase reporter gene based microplate reader assay. The data set is classed as cell-based. To be noted: Homo sapiens, filed as activator. The method, boiled down:
as §1

Data set [7] has as its system Trypanosoma brucei rhodesiense. In words: Antiparasitic activity against Trypanosoma brucei rhodesiense. Format: functional, organism-based.
A further data set has as its system KB. In words: Antiproliferative activity against human KB cells. The data set is classed as functional, cell-based.
The test system of the next data set is LoVo. In words: Antiproliferative activity against human LoVo cells. Format: functional, cell-based.

As usually defined, the viability is a per cent measure of how many cells are alive, often set against a control. Consider `CO[C@@H]1[C@@H](O)[C@@H](OC)[C@H](O[C@@H]2C[C@H]3O[C@@](O)(C2)[C@H](C)C(=O)O[C@@H](/C=C/C=C/Br)C/C(C)=C/C(=O)C3(C)C)O[C@H]1C`, for which the viability at 32 µM with HCT-116 came to 55%. The entries for the “fold change (FC)” value with RAW264.7 [1], in the data set with HEK293 [2] and in the data set on HEK293 [6] were 5, 2.5 and 7.7, respectively. Further, in the data set with RAW264.7 [3], the outcome was Active. Moreover, the Activity entry with HEK293 [4] and in the data set on RAW264.7 [5] was “Non-Toxic” throughout.

As a reminder, the IC50 is the concentration that gives 50% inhibition. High values mean weaker potency, low ones greater potency. On to `CCCCC/C=C/C=C/[C@H]1OC(=O)C[C@@H]2O[C@H](C[C@H](O)C[C@H](C)C[C@@H](O)C1(C)C)C[C@H](O[C@@H]1OC[C@@H](OC)[C@H](O)[C@H]1O)C2(C)C`, for which, in data set [7], half-maximal inhibition (IC50) required 11 µM.

In the case of `CO[C@@H]1[C@@H](OC)[C@@H](O)[C@H](O[C@H]2C[C@@]3(O)CC(=O)O[C@@](C)(CC/C=C/C=C/Br)C[C@H](O)[C@@H](C)CC[C@H](O3)[C@@H]2C)O[C@H]1C`, the IC50 in the data set on KB came to 4.3 µM; in the data set with LoVo, 15 µM.

On to `C=CCCC/C=C/C=C/[C@H]1OC(=O)C[C@@H]2O[C@H](C[C@H](O)C[C@H](C)C[C@@H](O)C1(C)C)C[C@H](O[C@@H]1OC[C@@H](OC)[C@H](O)[C@H]1O)C2(C)C`, for which the half-inhibitory concentration (IC50) in data set [7] turned out to be 11 µM.
